# Screening results (PubChem BioAssay)
# Kir21 block: blocks the mouse Kir2.1 inward-rectifier potassium channel; HEK293-Kir2.1, FluxOR thallium flux fluorescence; active compounds read low; B-score at 10 µM; 310,000 tested, 0.85% active;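 active = fluorescence ratio B-score at or below minus 3 SD of library scores, with starting-brightness B-score within 2 SD, cut at about -4.2 in these data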;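 note: channel flux triggered by added potassium and thallium sulfate stimulus; B-score of peak minus minimum fluorescence over baseline after thallium stimulus; more negative B-score means stronger Kir2.1 block with less thallium influx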
# KCNK9 inh: blocks the human KCNK9 two-pore domain potassium channel. Q9NPC2. HEK293 KCNK9, FluxOR thallium flux fluorescence; active compounds read low. B-score at 10 µM. 310,000 tested, 1.2% active. AID 488922;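 active = ratio B-score over 3 SD below the library mean, with starting fluorescence within 5 SD of its mean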;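 note: negative B-score means less thallium flux so channel inhibition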
# KCNQ1 pot: potentiators or activators of human KCNQ1 potassium channel; CHO-K1 KCNQ1, thallium flux FluxOR fluorescence; active compounds read high; 310,000 tested, 0.35% active; B-score at 10 µM;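 active = fluorescence ratio B-score, a plate-corrected score, at least three library SD, with initial intensity B-score within 5 SD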
# Target sequence (P51787 whole entry, looked up): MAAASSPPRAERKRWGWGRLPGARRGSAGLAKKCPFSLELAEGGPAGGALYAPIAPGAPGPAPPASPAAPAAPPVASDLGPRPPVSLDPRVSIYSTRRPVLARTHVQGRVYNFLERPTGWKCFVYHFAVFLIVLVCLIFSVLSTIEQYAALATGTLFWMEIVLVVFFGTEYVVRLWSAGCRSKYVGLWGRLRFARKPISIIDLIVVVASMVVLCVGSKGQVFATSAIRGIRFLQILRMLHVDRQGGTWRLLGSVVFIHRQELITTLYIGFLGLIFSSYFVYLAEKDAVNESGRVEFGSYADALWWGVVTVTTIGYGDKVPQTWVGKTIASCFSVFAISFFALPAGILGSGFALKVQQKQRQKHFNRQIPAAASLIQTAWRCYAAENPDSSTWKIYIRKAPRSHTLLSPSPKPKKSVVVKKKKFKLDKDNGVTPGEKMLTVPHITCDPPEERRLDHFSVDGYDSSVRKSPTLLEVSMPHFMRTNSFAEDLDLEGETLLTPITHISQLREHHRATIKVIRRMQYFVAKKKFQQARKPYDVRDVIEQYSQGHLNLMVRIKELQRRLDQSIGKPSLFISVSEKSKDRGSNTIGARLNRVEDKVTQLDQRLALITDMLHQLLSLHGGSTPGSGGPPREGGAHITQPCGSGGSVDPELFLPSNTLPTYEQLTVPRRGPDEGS
#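 Test system: CHO-K1 cells stably expressing KCNQ1 / Medium: assay buffer / Also added: depolarizing K+/Tl+ stimulus, K2SO4 and Tl2SO4 each 12.5 mM in 5x stock / Incubation: 90 min dye loading and 20 min compound exposure, both at room temperature / Signal: thallium influx via FluxOR fluorescence, kinetic imaging / Evaluation: B score of baseline-normalized fluorescence ratio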
# hERG protect: compounds protecting human hERG from proarrhythmic drug block | Q12809 | CHO-hERG, FluxOR thallium flux, dofetilide IC70 present | activation (rescue from dofetilide block), less the hit threshold, % at 10 µM | 310,000 tested, 0.51% active | AID 1511;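 active = activation above the mean of controls blocked by dofetilide plus 5 SD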;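 note: thallium influx through hERG after potassium depolarization seen as dye fluorescence rise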
# KCNK3 block: human KCNK3 channel inhibition, primary screen. AID 602410. CHO-KCNK3 thallium flux, FluxOR fluorescence; active compounds read low. O14649. B-score at 10 µM. 340,000 tested, 0.84% active;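 active = B-score under library mean minus 4 SD, starting fluorescence ratio at most library mean plus 5 SD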;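 note: more negative B-score means stronger inhibition of thallium flux through KCNK3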
# KCNQ1 inh: human KCNQ1 channel inhibition | P51787 | CHO-K1 KCNQ1, FluxOR thallium flux fluorescence; active compounds read high | B-score at 10 µM | 310,000 tested, 1.3% active;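 active = compounds whose thallium flux B-score, printed positive for inhibition, exceeds three library SD while starting fluorescence stays within three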;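 note: channel opened by potassium depolarization with thallium stimulus after 20 min compound exposure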
# A number is an active result; 0 = inactive; - = no result shown. The list is not random: actives were taken first. Their share in the collection is about 3.7%.
SMILES,Kir21 block,KCNK9 inh,KCNQ1 pot,hERG protect,KCNK3 block,KCNQ1 inh
CC(C)OC(=O)CC(=O)CSc1nc2c(c(-c3cccs3)c1C#N)CCC2,0,0,0,0,0,0
O=C(CCC(=O)Nc1ccc(Br)cc1)N/N=C/c1ccc(O)cc1,0,0,0,0,0,0
Cc1cccc(NC(=S)N(CCCN2CCCC2)Cc2cccn2Cc2ccc(Cl)cc2)c1,-5.3,0,0,0,0,0
CCOC(=O)c1cnn(-c2nc3c(C)cccc3s2)c1C(F)(F)F,0,-7.9,0,0,0,0
COc1cc(/C=C2/C(=N)N3C(SC)=NSC3=NC2=O)ccc1OC(=O)c1ccco1,-4.6,0,0,0,0,0
CC1CCN(C(=O)CSC2=NS(=O)(=O)c3cc(F)ccc3N2)CC1,0,0,0,0,0,0
COc1ccccc1CNCC(O)Cn1c2ccccc2c2ccccc21 (stereo not drawn),-13.3,0,0,0,0,0
S=C1NC2=C(CCC/C2=C\c2ccccc2)C(c2ccccc2)N1 (stereo not drawn),0,0,0,0,0,0
O=C(CN1CCCc2ccccc21)NCCc1ccc(F)cc1,-6.52,0,0,0,0,0
Cc1nn(C)c(C(=O)NC(=S)Nc2ccccc2Br)c1Cl,0,0,22,17,0,0
C/C(CCc1oc2ccccc2c1-c1ccc(C)o1)=N/O,0,0,0,0,0,0
O=C(CCCN1C(=O)NC2(CCCC2)C1=O)Nc1ccc(Cl)c(S(=O)(=O)N2CCOCC2)c1,-,-,-,-,0,-
CCOC(=O)CCCNC(=O)CSc1nc2ccc(OCC)cc2[nH]1,0,0,0,7.2,0,0
Cc1cccc(NC(=S)N/N=C2\CC(C)(C)Oc3ccc(O)cc32)c1,0,0,0,6.5,0,0
C=CCC1(CC=C)CCCN1C(=O)c1cc(COc2ccccc2SC)on1,0,0,0,0,0,7
COc1ccccc1-n1cnc2sc(C)c(C)c2c1=O,0,0,0,6.0,0,0
COc1cc(OC)cc(C(=O)NC(=S)NCCc2ccccc2)c1,0,0,0,0,0,0
CC(C)NS(=O)(=O)c1ccc(NC(=O)C(C)Oc2ccc(C(=O)c3ccccc3)cc2)cc1 (stereo not drawn),0,0,12,0,0,0
Cc1nc(-c2nc(-c3c(C(=O)NNC(=O)c4ccc(Cl)cc4)noc3C)cs2)cs1,0,0,17,0,0,0
CC(=O)N(CCC(Cc1ccccc1)c1ccco1)Cc1ccco1 (stereo not drawn),-12,0,0,0,0,0
CC(C)CCNC(=O)Cn1c(=O)oc2cc(S(=O)(=O)N3CCc4ccccc43)ccc21,0,-9.21,0,0,0,0
CN(C)CC(CCC(CN(C)C)C(O)(c1ccccc1)c1ccccc1)C(O)(c1ccccc1)c1ccccc1 (stereo not drawn),-5.6,0,0,0,-,0
Cc1nc2ccc(NS(=O)(=O)c3c(F)cc(F)cc3Br)cc2s1,-,-,-,-,0,-
COc1cccc(C2c3[nH]c4ccccc4c3CCN2CCCn2cccn2)c1 (stereo not drawn),0,0,0,0,0,0
COc1cccc(CNc2ccc(C)c(Cl)c2)c1,0,0,0,0,0,0
SMILES,Kir21 block,KCNK9 inh,KCNQ1 pot,hERG protect,KCNK3 block,KCNQ1 inh
CC(=O)/C(=N/Nc1ccccc1[N+](=O)[O-])N1CCCc2ccccc21,0,-7.1,0,0,0,7
CCC1CCCCN1C(=O)c1cccc(S(=O)(=O)Nc2cc(C(F)(F)F)ccc2Cl)c1 (stereo not drawn),0,0,0,0,0,7
N#C/C(=N\Nc1cccc([N+](=O)[O-])c1)C(=O)c1ccc(Br)cc1,0,0,0,0,0,8
COc1ccc(CCN(C)C(=O)COc2cccc(-n3cnnn3)c2)cc1OC,-,-,-,-,0,-
O=C(NCCCC(=O)N1CCCCC1)c1ccc(Cl)cc1,0,0,0,0,0,0
O=C(Nc1ccc(NC(=O)c2ccccc2O)cc1)Nc1ccc(F)cc1F,0,0,0,0,0,0
Cc1ccc(C2CC(c3ccc(Cl)cc3)=NNC2=O)cc1 (stereo not drawn),0,0,0,0,0,0
O=C(COC(=O)c1ccc(Br)cc1)NCCc1ccccc1,0,0,0,0,0,0
Cc1ccc(NC(=O)COC(=O)Cc2ccc(Br)cc2)cc1S(=O)(=O)N1CCOCC1,-,-,-,-,0,-
O=C(CSc1nc(C(F)(F)F)cc(=O)[nH]1)N1CCC(Cc2ccccc2)CC1,0,0,0,0,0,6
CN(C)CCCOC(=O)c1ccc(Cl)cc1,0,0,0,4.8,0,0
CCN(Cc1ccccc1)C(=O)CSc1nc(C)cc(C)c1C#N,-4.74,0,0,0,0,0
C/C(=N\NC(=O)c1cc2ccccc2cc1O)c1cc2ccccc2o1,0,0,138,55,0,0
COc1ccc(-n2c(SCC(=O)N3CCCCC3)nnc2-c2cccnc2)cc1,0,0,0,6.4,0,0
O=c1cc(-c2c(F)c(F)c(F)c(F)c2F)oc2ccccc12,0,0,24,18.9,0,0
O=C(c1cc(-c2ccccc2)on1)N1CCCC1,0,0,0,5.0,0,0
CCN(CC)S(=O)(=O)c1ccc(N2CCOCC2)c(NC(=O)c2cccc3ccccc23)c1,0,0,0,0,0,0
CC(Oc1cccc(Cl)c1)C(=O)NCCCCc1ccccc1 (stereo not drawn),-5.5,0,0,0,0,0
O=[N+]([O-])c1ccc(/C=C/c2ccc3cccc([N+](=O)[O-])c3n2)cc1,0,0,0,0,0,0
Cc1ccc(C2=NOC(=O)/C2=C\C=C\c2ccccc2)cc1,0,0,8,0,0,0
CCN(CC)c1ccc(C=Nc2ccccc2C)c(O)c1,0,0,0,0,0,0
COc1ccccc1-n1c(SC)nc2c(sc(=S)n2-c2ccccc2)c1=O,0,0,0,0,0,0
O=C(CN1C(=O)S/C(=C\c2ccccc2)C1=O)Nc1cc([N+](=O)[O-])ccc1O,0,0,0,0,0,8
COc1cccc(/C=N/n2c(SC)nnc2-c2ccccc2)c1O,0,0,15,0,0,0
COc1ccc(NC(=O)c2ccc(Br)o2)cc1,0,0,0,0,0,0
CCC[C@H]1COCCS(=O)(=O)N1Cc1ccc(Br)cc1,-6.1,0,0,0,-,0
Cc1ccc(-c2cc(C(=O)Nc3ccncc3)c3ccccc3n2)cc1,0,0,0,0,0,0
CNC(=S)Nc1cccc([N+](=O)[O-])c1,0,0,0,0,0,0
CC(C)c1ccc2c(c1)C(c1cccs1)=NNC(c1ccncc1)=N2,0,-7.43,0,0,0,0
COc1ccc(NC(=O)c2sc(SCc3ccccc3)nc2N)cc1,0,0,0,0,0,0
